Laboratory results as given in ChEMBL document CHEMBL1833841, “Synthesis and biological evaluation of a novel class of isatin analogs as dual inhibitors of tubulin polymerization and Akt pathway” (Bioorg Med Chem, 2011).
Structures can show the parent of a compound that is named as a salt. The source made the active and inactive calls. The calls are words filed in the database; no cut-off is given here.

Assays:
A549 = experiment: Cytotoxicity against human A549 cells after 48 hrs by MTS assay; format: functional, cell-based; settings: A549, 48 h
How it was run: (§1)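 A549, MCF-7 and UACC903 cells grown in DMEM with 10% FBS at 37°C, 5% CO2. 5×10^3 cells/well were left to adhere 24 h, then treated 48 h with compound (DMSO stock diluted in DMEM, 0.5–50 µM). MTS read at 490 nm and normalized to control. Dose-response fitted as sigmoidal, variable slope. Triplicates from at least two independent experiments.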

HT-29 [1] = experiment: Cytotoxicity against human HT-29 cells after 48 hrs by MTS assay; format: functional, cell-based; settings: HT-29, 48 h
How it was run: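 HT29 cells maintained in RPMI with 10% FBS. 5×10^3 cells/well were left to adhere 24 h, then exposed 48 h to compound (DMSO stock diluted in DMEM, 0.5–50 µM). MTS absorbance at 490 nm normalized to control. IC50 from sigmoidal variable-slope fit. Triplicates, at least two independent experiments.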

MCF7 = experiment: Cytotoxicity against human MCF7 cells after 48 hrs by MTS assay; format: functional, cell-based; settings: MCF7, 48 h; how it was run: as §1
UACC-903 = experiment: Cytotoxicity against human UACC903 cells after 48 hrs by MTS assay; format: functional, cell-based; settings: UACC-903, 48 h; how it was run: as §1
Bos taurus = organism: Bos taurus; experiment: Inhibition of bovine brain tubulin polymerization at 10 uM after 1 hrs by fluorescence assay
How it was run: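 Compound at 10 µM final, DMSO as control. Fluorescence (ex 360, em 440 nm) read every 10 s for 1 h at 37°C, duplicate wells.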

HT-29 [2] = experiment: Induction of apoptosis in human HT-29 cells at 1.25 uM after 24 hrs by PE annexin V and 7-Aminoactinomycin D staining-based flow cytometry; format: functional
How it was run: (§2)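 HT29 cells (RPMI, 10% FBS) treated with 1.25, 2.5 or 5 μM, or DMSO control, for 24 h at 37 °C. Cells then harvested, washed twice in cold PBS and resuspended at 1×10^6 cells/ml in binding buffer. Stained with PE annexin V and 7-AAD for 15 min at RT in the dark, then analysed by flow cytometry. 7-AAD-positive cells counted as dead.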

HT-29 [3] = experiment: Induction of apoptosis in human HT-29 cells assessed as increase in caspase 3/7 activation after 24 hrs by fluorescence spectrophotometry; format: functional, cell-based
How it was run: (§3)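 HT29 cells seeded at 1×10^4/well and grown 24 h, then treated 24 h with 1.25–5 µM compound or DMSO. Equal volume of Apo-ONE caspase-3/7 reagent added, shaken 30 s, incubated 2 h at RT. Cleaved-substrate fluorescence read at ex 498/em 521 nm, expressed relative to DMSO cells. Means ± SD, triplicate, one representative experiment.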

HT-29 [4] = experiment: Induction of apoptosis in human HT-29 cells assessed as early apoptotic cells at 5 uM after 24 hrs by PE annexin V and 7-Aminoactinomycin D staining-based flow cytometry (reference value: 1.37%); format: functional
How it was run: (§4)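 HT29 cells were treated with 1.25–5.0 µM compound or DMSO for 24 h at 37°C, harvested by low-speed centrifugation and washed twice in cold PBS. They were resuspended in binding buffer at 1×10^6 cells/ml, stained with PE annexin V and 7-AAD for 15 min at RT in the dark, and quantified by flow cytometry.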

HT-29 [5] = experiment: Induction of apoptosis in human HT-29 cells assessed as viable cells at 2.5 uM after 24 hrs by PE annexin V and 7-Aminoactinomycin D staining-based flow cytometry (reference value: 93.2%); format: functional; settings: HT-29, 24 h, read-out: Activity; how it was run: as §4
HT-29 [6] = experiment: Induction of apoptosis in human HT-29 cells assessed as viable cells at 1.25 uM after 24 hrs by PE annexin V and 7-Aminoactinomycin D staining-based flow cytometry (reference value: 93.2%); format: functional; settings: HT-29, 24 h, read-out: Activity; how it was run: as §4
HT-29 [7] = experiment: Inhibition of AKT expression in human HT-29 cells assessed as total AKT level at 1 uM after 24 hrs by Western blotting; format: functional, cell-based
How it was run: (§5)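 HT29 cells treated 24 h with 1 or 2 µM compound or no drug. Lysed in HEPES/NaCl/EDTA/NP40 buffer with phosphatase and protease inhibitors. Protein equalized by Bradford, run on 10% gels, semi-dry transfer to nitrocellulose, blocked in 5% milk. Pan-Akt or phospho-Akt rabbit polyclonal primaries overnight at 4°C, HRP secondaries, chemiluminescence. β-actin loading control.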

HT-29 [8] = experiment: Induction of apoptosis in human HT-29 cells assessed as early apoptotic cells at 2.5 uM after 24 hrs by PE annexin V and 7-Aminoactinomycin D staining-based flow cytometry (reference value: 1.37%); format: functional; how it was run: as §4
HT-29 [9] = experiment: Induction of apoptosis in human HT-29 cells assessed as dead cells at 5 uM after 24 hrs by PE annexin V and 7-Aminoactinomycin D staining-based flow cytometry (reference value: 1.33%); format: functional; how it was run: as §2
HT-29 [10] = experiment: Induction of apoptosis in human HT-29 cells assessed as dead cells at 1.25 uM after 24 hrs by PE annexin V and 7-Aminoactinomycin D staining-based flow cytometry (reference value: 1.33%); format: functional; how it was run: as §2
HT-29 [11] = experiment: Induction of apoptosis in human HT-29 cells after 24 hrs by PE annexin V and 7-Aminoactinomycin D staining-based flow cytometry; format: functional, cell-based; how it was run: as §4
HT-29 [12] = experiment: Induction of apoptosis in human HT-29 cells assessed as early apoptotic cells at 1.25 uM after 24 hrs by PE annexin V and 7-Aminoactinomycin D staining-based flow cytometry (reference value: 1.37%); format: functional; how it was run: as §4
HT-29 [13] = experiment: Inhibition of AKT expression in human HT-29 cells assessed as total AKT level at 2 uM after 24 hrs by Western blotting; format: functional, cell-based; how it was run: as §5
HT-29 [14] = experiment: Induction of apoptosis in human HT-29 cells assessed as dead cells at 2.5 uM after 24 hrs by PE annexin V and 7-Aminoactinomycin D staining-based flow cytometry (reference value: 1.33%); format: functional; how it was run: as §2
HT-29 [15] = experiment: Induction of apoptosis in human HT-29 cells at 5 uM after 24 hrs by PE annexin V and 7-Aminoactinomycin D staining-based flow cytometry (reference value: 6.8%); format: functional; how it was run: as §2
HT-29 [16] = experiment: Induction of apoptosis in human HT-29 cells at 2.5 uM after 24 hrs by PE annexin V and 7-Aminoactinomycin D staining-based flow cytometry; format: functional; how it was run: as §2
HT-29 [17] = experiment: Induction of apoptosis in human HT-29 cells assessed as increase in caspase 3/7 activation after 24 hrs by fluorescence spectrophotometry relative to control; format: functional; design: concentration or dose not given beside the values; how it was run: as §3
HT-29 [18] = experiment: Induction of apoptosis in human HT-29 cells assessed as late apoptosis or necrotic cells at 2.5 uM after 24 hrs by PE annexin V and 7-Aminoactinomycin D staining-based flow cytometry (reference value: 4.1%); format: functional; how it was run: as §4
[19] = biological target: RAC-alpha serine/threonine-protein kinase (Homo sapiens) (UniProt P31749); experiment: Inhibition of AKT phosphorylation in human HT-29 cells assessed as p-AKT level at 1 uM after 24 hrs by Western blotting; format: cell-based; how it was run: as §5
Chain of RAC-alpha serine/threonine-protein kinase (Homo sapiens) (P31749 whole entry): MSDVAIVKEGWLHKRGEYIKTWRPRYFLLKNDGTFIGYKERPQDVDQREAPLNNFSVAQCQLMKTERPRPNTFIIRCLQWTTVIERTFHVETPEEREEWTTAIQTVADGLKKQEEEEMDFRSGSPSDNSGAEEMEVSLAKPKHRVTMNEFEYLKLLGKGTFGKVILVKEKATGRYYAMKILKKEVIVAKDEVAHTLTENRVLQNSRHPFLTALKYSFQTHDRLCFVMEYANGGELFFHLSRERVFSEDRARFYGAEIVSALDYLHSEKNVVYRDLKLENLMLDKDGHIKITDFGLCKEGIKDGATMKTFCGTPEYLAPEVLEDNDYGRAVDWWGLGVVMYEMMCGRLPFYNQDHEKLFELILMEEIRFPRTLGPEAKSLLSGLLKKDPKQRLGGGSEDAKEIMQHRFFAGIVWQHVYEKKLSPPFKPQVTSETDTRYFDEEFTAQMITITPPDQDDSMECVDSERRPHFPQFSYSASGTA

HT-29 [20] = experiment: Induction of apoptosis in human HT-29 cells assessed as viable cells at 5 uM after 24 hrs by PE annexin V and 7-Aminoactinomycin D staining-based flow cytometry (reference value: 93.2%); format: functional; settings: HT-29, 24 h, read-out: Activity; how it was run: as §4
HT-29 [21] = experiment: Induction of apoptosis in human HT-29 cells assessed as late apoptosis or necrotic cells at 1.25 uM after 24 hrs by PE annexin V and 7-Aminoactinomycin D staining-based flow cytometry (reference value: 4.1%); format: functional; how it was run: as §4
HT-29 [22] = experiment: Induction of apoptosis in human HT-29 cells assessed as late apoptosis or necrotic cells at 5 uM after 24 hrs by PE annexin V and 7-Aminoactinomycin D staining-based flow cytometry (reference value: 4.1%); format: functional; how it was run: as §4

SMILES: O=C1C(=O)N(CCCCCl)c2c(Br)cc(Br)cc21
- IC50 (A549): 3.81 µM
- IC50 (HT-29 [1]): 2.51 µM
- IC50 (MCF7): 14.9 µM
- IC50 (UACC-903): 3.74 µM

SMILES: CC[C@]1(O)C[C@@H]2CN(CCc3c([nH]c4ccccc34)[C@@](C(=O)OC)(c3cc4c(cc3OC)N(C)[C@H]3[C@@](O)(C(=O)OC)[C@H](OC(C)=O)[C@]5(CC)C=CCN6CC[C@]43[C@@H]65)C2)C1 [VINBLASTINE SULFATE]
- IC50 (HT-29 [1]): 0.55 µM
- IC50 (UACC-903): 1.65 µM
- inhibition (Bos taurus): 66%

SMILES: CC(=O)O[C@H]1C(=O)[C@@]2(C)[C@H]([C@H](OC(=O)c3ccccc3)[C@]3(O)C[C@H](OC(=O)[C@H](O)[C@@H](NC(=O)c4ccccc4)c4ccccc4)C(C)=C1C3(C)C)[C@]1(OC(C)=O)CO[C@@H]1C[C@@H]2O
- inhibition (Bos taurus): inactive

SMILES: O=C1C(=O)N(CCCCl)c2c(Br)cc(Br)cc21
- IC50 (A549): 5.27 µM
- IC50 (HT-29 [1]): 2.57 µM
- IC50 (MCF7): 21.5 µM
- IC50 (UACC-903): 8.57 µM

SMILES: O=C1C(=O)N(Cc2ccc(CN=C=S)cc2)c2c(Br)cc(Br)cc21
- Activity (HT-29 [2]): 16.38%
- Activity (HT-29 [3]): Dose-dependent effect
- Activity (HT-29 [4]): 2.93%
- viability at 2.5 µM (HT-29 [5]): 63.4%
- viability at 1.25 µM (HT-29 [6]): 83.6%
- inhibition (HT-29 [7]): Active
- Activity (HT-29 [8]): 6.78%
- Activity (HT-29 [9]): 10.8%
- Activity (HT-29 [10]): 4.29%
- Activity (HT-29 [11]): Dose-dependent effect
- Activity (HT-29 [12]): 3.5%
- inhibition (HT-29 [13]): Active
- Activity (HT-29 [14]): 6.56%
- Activity (HT-29 [15]): 61.23%
- Activity (HT-29 [16]): 36.64%
- fold change (FC) (HT-29 [17]): 16
- IC50 (A549): 3.82 µM
- Activity (HT-29 [18]): 23.3%
- IC50 (HT-29 [1]): 1.09 µM
- inhibition [19]: inactive
- IC50 (MCF7): 12 µM
- viability at 5 µM (HT-29 [20]): 38.8%
- IC50 (UACC-903): 3.11 µM
- inhibition (Bos taurus): 77%
- Activity (HT-29 [21]): 8.59%
- Activity (HT-29 [22]): 47.5%

SMILES: N#C[Se]CCCCN1C(=O)C(=O)c2cc(Br)cc(Br)c21
- IC50 (A549): 3.15 µM
- IC50 (HT-29 [1]): 2.39 µM
- IC50 (MCF7): 1.53 µM
- IC50 (UACC-903): 9.03 µM

SMILES: O=C1C(=O)N(Cc2ccc(CBr)cc2)c2c(Br)cc(Br)cc21
- IC50 (A549): 7.86 µM
- IC50 (HT-29 [1]): 5.1 µM
- IC50 (MCF7): 27.7 µM
- IC50 (UACC-903): 2.64 µM

SMILES: N#C[Se]CCCN1C(=O)C(=O)c2cc(Br)cc(Br)c21
- Activity (HT-29 [2]): 7.92%
- Activity (HT-29 [3]): Dose-dependent effect
- Activity (HT-29 [4]): 48.6%
- viability at 2.5 µM (HT-29 [5]): 89.6%
- viability at 1.25 µM (HT-29 [6]): 92.1%
- Activity (HT-29 [8]): 2.25%
- Activity (HT-29 [9]): 1.89%
- Activity (HT-29 [10]): 1.53%
- Activity (HT-29 [11]): Dose-dependent effect
- Activity (HT-29 [12]): 1.94%
- Activity (HT-29 [14]): 1.92%
- Activity (HT-29 [15]): 56.28%
- Activity (HT-29 [16]): 10.44%
- fold change (FC) (HT-29 [17]): 16
- IC50 (A549): 3.46 µM
- Activity (HT-29 [18]): 6.27%
- IC50 (HT-29 [1]): 3.18 µM
- IC50 (MCF7): 1.65 µM
- viability at 5 µM (HT-29 [20]): 43.8%
- IC50 (UACC-903): 21.6 µM
- inhibition (Bos taurus): 63%
- Activity (HT-29 [21]): 4.45%
- Activity (HT-29 [22]): 5.79%

SMILES: N#C[Se]Cc1ccc(CN2C(=O)C(=O)c3cc(Br)cc(Br)c32)cc1
- IC50 (A549): 2.41 µM
- IC50 (HT-29 [1]): 2.59 µM
- IC50 (MCF7): 1.45 µM
- IC50 (UACC-903): 12.1 µM

SMILES: N#CSCCCCN1C(=O)C(=O)c2cc(Br)cc(Br)c21
- IC50 (A549): 5.53 µM
- IC50 (HT-29 [1]): 2.42 µM
- IC50 (MCF7): 22.1 µM
- IC50 (UACC-903): 2.06 µM

SMILES: N#CSCCCN1C(=O)C(=O)c2cc(Br)cc(Br)c21
- IC50 (A549): 3.53 µM
- IC50 (HT-29 [1]): 3.24 µM
- IC50 (MCF7): 9.78 µM
- IC50 (UACC-903): 2.89 µM
